{"source": "ChEMBL document CHEMBL4393678", "about": "“Novel Tetrahydroquinazolinamines as Selective Histamine 3 Receptor Antagonists for the Treatment of Obesity” (J Med Chem, 2019)", "test": "Cmax in C57BL/6J mouse brain assessed as 4-(2-Amino-8-methyl-5,6,7,8-tetrahydroquinazolin-4-yl)phenol level at 20 mg/kg, po by LC-MS/MS analysis", "format": "ADME, organism-based", "parameters": "dose 20 mg/kg, route oral", "conditions": "in vivo", "how_it_was_run": "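Male C57BL/6J mice (6-8 weeks, 20 ± 5 g) fasted overnight (12-16 h) got a single 20 mg/kg oral dose as 2.5 mg/mL suspension in 1% w/v gum acacia; n=5 per time point. Serum and brain (PBS homogenate 1:6 w/v) sampled up to 24 h. Parent and demethylated metabolite quantified by LC-MS/MS after liquid-liquid extraction (C18, MRM, phenacetin internal standard; linear 0.25-200 ng/mL). Two-compartment open model fit.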"}
{"smiles": "COc1ccc(-c2nc(N)nc3c2CCCC3C)cc1", "note": "(racemic)", "values": [{"measurement": "Cmax", "value": 101, "unit": "ng/g"}]}
